# Screens: PubChem, several laboratories
# PERK inh: human PERK inhibition, primary cell-based screen; CHO PERK-DD fusion, SEAP luminescence translation reporter; inhibition, % at 5.6 µM; actives 0.17% (n = 220,000); AID 1416;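 active = inhibition above the mean inhibition of all tested compounds plus 3 SD, set separately per screening campaign, cut at about 2.9% in these data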;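 also: PERK kinase domain activated by AP20187 dimerizer at 100 nM; 0% = DMSO with dimerizer and 100% = rapamycin at 8.4 µM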
# RanGTP-Imp inh: disruptors of Ran-importin-beta complex formation – biochemical, FRET, CFP-Ran, YFP-importin-beta, homogeneous, primary screen; cell-free CFP-Ran/YFP-importin-beta FRET ratio; inhibition, % (test concentration not listed); actives 1.1% (n = 300,000); AID 2216;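 active = more than half of the replicate wells show a fall in the fluorescence ratio signal beyond about 16%, limit read from the data, passing the limit was not always enough; inconclusive = exactly half of the replicate wells pass the set limit; inactive = fewer than half of replicates pass the limit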;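 also: 0% = DMSO wells and 100% = Ran loaded with GDP instead of GTP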
# Hck Nef HTS: blocks Nef-activated human Hck kinase. actives 0.68% (n = 220,000). AID 463187. P08631. Recombinant Hck-YEEI plus Nef, Z-Lyte FRET kinase assay. inhibition, % at 20 µM;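 active = Hck-Nef kinase inhibition above about 50%, limit read from the data; inactive = inhibition below that limit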;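 also: 0% = DMSO with Hck plus Nef and 100% = Hck alone without Nef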
# Runt-SMMHC FRET: inhibitors of human RUNX1 Runt domain binding to CBFb-SMMHC; Q01196+Q13951; Cerulean-Runt/Venus-CBFb-SMMHC FRET ratio 530/480, 1 h; inhibition, % at 20 µM; actives 0.74% (n = 220,000); AID 1434;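 active = mean inhibition across duplicate retests at 20 µM reaching about 50%, limit read from the data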;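 also: 0% = DMSO wells and 100% = wells with excess untagged CBFb-SMMHC; inhibitors lower the FRET ratio by blocking Runt binding to CBFb-SMMHC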
# eIF4E 4G PPI: eIF4E/eIF4G interaction inhibition in translation initiation. actives 0.37% (n = 220,000). inhibition, % at 21.7 µM. TR-FRET eIF4E-eIF4GI(517-606) binding, 2 h. AID 782;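 active = inhibition above about 30%, limit read from the data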;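 also: 0% = full FRET control wells and 100% = background wells lacking eIF4GI fragment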
# Target sequence (P63073 whole entry, looked up, the tested form may be a part): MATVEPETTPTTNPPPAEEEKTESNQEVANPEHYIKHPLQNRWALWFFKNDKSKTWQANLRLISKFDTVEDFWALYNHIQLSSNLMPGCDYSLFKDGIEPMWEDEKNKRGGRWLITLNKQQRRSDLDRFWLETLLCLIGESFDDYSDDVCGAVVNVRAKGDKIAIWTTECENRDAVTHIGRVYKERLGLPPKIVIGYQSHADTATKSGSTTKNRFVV
# Target sequence (Q04637 whole entry, looked up, the tested form may be a part): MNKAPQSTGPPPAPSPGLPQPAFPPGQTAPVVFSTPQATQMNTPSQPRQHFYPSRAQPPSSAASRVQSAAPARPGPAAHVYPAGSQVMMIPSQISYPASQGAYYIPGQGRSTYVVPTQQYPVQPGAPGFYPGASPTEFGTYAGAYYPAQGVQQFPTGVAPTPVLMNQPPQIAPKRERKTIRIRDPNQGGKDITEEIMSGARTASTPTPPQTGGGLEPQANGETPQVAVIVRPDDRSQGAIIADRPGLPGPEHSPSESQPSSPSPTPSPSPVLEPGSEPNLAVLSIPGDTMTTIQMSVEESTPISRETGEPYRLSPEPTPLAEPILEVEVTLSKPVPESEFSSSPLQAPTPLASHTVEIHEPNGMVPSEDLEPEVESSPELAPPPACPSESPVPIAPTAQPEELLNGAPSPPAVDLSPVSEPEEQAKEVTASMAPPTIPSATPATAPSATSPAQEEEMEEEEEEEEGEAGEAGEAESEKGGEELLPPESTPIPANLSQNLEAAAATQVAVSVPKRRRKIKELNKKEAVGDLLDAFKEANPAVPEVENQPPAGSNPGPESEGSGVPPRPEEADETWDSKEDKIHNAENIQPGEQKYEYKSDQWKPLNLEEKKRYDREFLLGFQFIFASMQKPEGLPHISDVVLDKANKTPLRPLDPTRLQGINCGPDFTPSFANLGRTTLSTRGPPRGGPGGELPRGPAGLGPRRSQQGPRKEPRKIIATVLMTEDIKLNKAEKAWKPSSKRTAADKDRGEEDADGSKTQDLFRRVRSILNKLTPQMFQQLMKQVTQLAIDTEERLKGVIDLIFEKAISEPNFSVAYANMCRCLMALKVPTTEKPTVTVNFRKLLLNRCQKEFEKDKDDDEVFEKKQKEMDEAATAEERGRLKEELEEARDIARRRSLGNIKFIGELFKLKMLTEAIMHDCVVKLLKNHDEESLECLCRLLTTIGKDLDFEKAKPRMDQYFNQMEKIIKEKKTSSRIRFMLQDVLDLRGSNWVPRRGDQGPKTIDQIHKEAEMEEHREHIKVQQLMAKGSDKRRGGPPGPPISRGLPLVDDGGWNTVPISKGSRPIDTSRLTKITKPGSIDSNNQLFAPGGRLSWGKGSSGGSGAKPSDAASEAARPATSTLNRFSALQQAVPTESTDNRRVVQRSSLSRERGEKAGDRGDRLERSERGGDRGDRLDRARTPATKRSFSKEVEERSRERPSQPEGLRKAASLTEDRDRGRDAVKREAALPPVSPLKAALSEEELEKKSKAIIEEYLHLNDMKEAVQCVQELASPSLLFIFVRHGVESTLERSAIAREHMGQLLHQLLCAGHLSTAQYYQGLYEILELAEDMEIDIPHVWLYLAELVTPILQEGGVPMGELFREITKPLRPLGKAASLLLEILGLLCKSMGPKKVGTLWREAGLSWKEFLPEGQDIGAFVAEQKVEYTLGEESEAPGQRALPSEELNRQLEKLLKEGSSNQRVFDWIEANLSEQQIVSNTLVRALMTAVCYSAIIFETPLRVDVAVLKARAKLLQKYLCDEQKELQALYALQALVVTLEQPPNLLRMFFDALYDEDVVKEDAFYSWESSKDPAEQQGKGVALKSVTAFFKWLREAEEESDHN
# Runt-CBFb FRET: inhibitors of human RUNX1 Runt domain binding to CBFb; Q01196+Q13951; Cerulean-Runt/Venus-CBFb FRET ratio 530/480, 1 h; inhibition, % at 20 µM; actives 0.46% (n = 220,000); AID 1496;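 active = inhibition over about 50% at 20 µM in the single-dose screen, limit read from the data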;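 also: 0% = DMSO wells and 100% = excess unlabeled CBFb competitor control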
#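 Buffer or medium: Tris pH 7.5 buffer with BSA. Assay system: Cerulean-labeled Runt domain protein. Amount: each fluorescent fusion protein 100 nM. Read-out basis: loss of energy transfer signal. Incubation: 1 h compound exposure, room temperature. Probe or stimulus: Venus-CBFb binding partner, 100 nM. Detection: FRET, excitation 422 nm, emission at 530 and 480 nm.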
# YIC FRET counter: counter-screen for RanGTP-importin-beta inhibitors: YIC FRET probe. AID 435026. actives 40% (n = 1,000). shares compounds with RanGTP-Imp inh. Purified YIC probe, intramolecular FRET ratio YFP/CFP. IC50, µM;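 active = fitted half-maximal inhibitory concentration no more than tenfold above the top dose tested; inconclusive = flat fit with 30 to 70% activity, or poor fit; inactive = half-maximal concentration beyond tenfold above the top dose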
# Numbers without * were called inactive; i = inactive; ? = inconclusive; / = not tested or not shown. Most compounds without a hit are left out; they make up all but 2.2% or so of the library.
SMILES,PERK inh,RanGTP-Imp inh,Hck Nef HTS,Runt-SMMHC FRET,eIF4E 4G PPI,Runt-CBFb FRET,YIC FRET counter
CCc1ccccc1NC(=S)N(CCN1CCCCC1)Cc1ccco1,-1,-1,20,3,-2,-1,/
COC1C(C)=C(C)C(=O)N1Cc1ccccc1 (stereo not drawn),/,1,/,/,/,/,/
COc1cc2oc(-c3ccc(O)cc3)cc(=O)c2c(OC)c1O,1,4,8,9,-3,44,/
CCSc1nnc(-c2ccccc2N)c(=O)[nH]1,1,-2,-1,-3,-3,-1,/
CC(=O)Nc1ccc(S(=O)(=O)NCc2nc(-c3cccc(C)c3)no2)cc1,/,15*,/,/,/,/,39*
O=S(=O)(c1ccc(Oc2ccc(S(=O)(=O)N(CCO)CCO)cc2)cc1)N(CCO)CCO,1,-2,21,1,-1,0,/
Clc1ccc(-c2nnc(SCc3nc4ccccc4[nH]3)o2)c(Cl)c1,-1,32*,-11,2,3,0,>50
CN1C(=O)/C(=C2/C=Cc3ccccc3N2CCCS(=O)(=O)O)SC1=S,-1,-6,6,-2,-3,-2,/
O=C(Nc1ccc2c(c1)OCO2)c1ccc(S(=O)(=O)NCC2CCCO2)cc1 (stereo not drawn),0,-2,15,2,-7,0,/
CCC(c1nnnn1C1CCCC1)N1CCC(C(N)=O)CC1 (stereo not drawn),0,16*,15,0,0,1,>50
C=CCN(CC=C)C(=O)c1cccc(S(=O)(=O)N2c3ccccc3CC2C)c1 (stereo not drawn),1,2,26,2,-9,-1,/
O=C1Cc2cc(NS(=O)(=O)c3ccc(F)cc3)cc3c2N1CCC3,/,-2,/,/,/,/,/
CCOC(=O)C1=C(COC(=O)c2ccc(Cl)cc2[N+](=O)[O-])NC(=O)NC1C (stereo not drawn),/,2,/,/,/,/,/
CC(CNC(=O)c1ccc2c(c1)OCO2)c1ccc([N+](=O)[O-])cc1 (stereo not drawn),0,3,-1,-2,4,-1,/
CC(C)CCN1CCN(Cc2cccn2-c2ccccn2)CC1CCO (stereo not drawn),0,9,3,3,4,-1,/
C/C(=N\NC(=O)c1ccncc1)c1cc2ccccc2oc1=O,1,5,3,-2,-2,-1,/
O=C(Nc1ccc(OC(F)(F)F)cc1)c1ccc2nc[nH]c2c1,/,20*,/,/,/,/,>50
Cc1cc(Cl)ccc1C(=O)C1CCCN(C(=O)c2cc(C(C)C)no2)C1 (stereo not drawn),0,-5,15,1,1,-4,/
COc1cccc(N2CCN(C(=O)c3cc4c(=O)n(Cc5ccccc5)ccc4nc3C)CC2)c1,/,16*,/,/,/,/,>50
Cc1ccc2cc(C#N)c(NCCNC(=O)C3CC3)nc2c1C,0,16*,7,103*,-5,29,47*
CCOc1ccc(S(=O)(=O)N(C)c2ccc(OCC(=O)NC3=NCCS3)cc2)cc1,0,-2,26,-4,-4,-3,/
COC(=O)C1=C(C)NC(C)=C(C(=O)OC)C1C(=O)OC(C)C(=O)c1ccccc1 (stereo not drawn),1,22*,-5,-2,3,1,>50
Cc1ccc2oc(=O)c3cc(C(=O)NCCCN4CCCCCC4)sc3c2c1,/,3,/,/,/,/,/
CCOC(=O)c1c(NC(=O)C2CCCCC2)sc2c1CCN(CC)C2,/,20*,/,/,/,/,>50
N#C/C(=C\c1cn(CC(=O)N2CCCCC2)c2ccccc12)C(=O)NCc1ccc2c(c1)OCO2,1,1,3,-52,-10,-28,/
SMILES,PERK inh,RanGTP-Imp inh,Hck Nef HTS,Runt-SMMHC FRET,eIF4E 4G PPI,Runt-CBFb FRET,YIC FRET counter
CSc1ccc(/C=C(/Sc2nnc(-c3ccccc3)o2)C(=O)O)cc1,0,25*,23,-6,-2,-1,41*
COc1ccc(CCNC(=O)c2cc3c(=O)n4ccccc4nc3n(CCCN3CCOCC3)c2=N)cc1,/,20*,/,/,/,/,21*
Cc1ccc(CN2CCC(n3nccc3NC(=O)c3ccc4c(c3)OCO4)CC2)o1,/,3,/,/,/,/,/
CC(C)(C)C(=O)NC(=S)N1CCCC1,0,1,-1,3,-4,-2,/
CC1(C)CC(=O)C2=C(C1)OC1=C(C(=O)CC(C)(C)C1)C2c1ccc(O)c([N+](=O)[O-])c1,1,0,-12,-1,2,-3,/
O=C(NC1CCCCCC1)C(=S)NCCc1ccccc1,2,25*,28,-3,4,20,>50
C#CCOc1ccc(C2C3=C(CC(C)(C)CC3=O)N(CC(=O)O)C3=C2C(=O)CC(C)(C)C3)cc1OC,/,22*,/,/,/,/,39*
COc1ccc2cc(C(=O)N/N=C/c3sc4ccccc4c3O)ccc2c1,1,22*,-9,-175,12,-39,i
CCC(=O)Nc1ccc(N/C(N)=N/c2nc(C)cc(C)n2)cc1,0,17*,-4,2,-6,2,>50
O=C(CSc1nnc(-c2ccc(F)cc2)o1)Nc1ccc(S(=O)(=O)N2CCCC2)cc1,1,17*,2,1,-15,-2,>50
CCCc1cc(=O)oc2c(CN3CCN(C)CC3)c(O)c(Cl)cc12,/,50*,/,101*,6,123*,31*
COC(=O)c1ccccc1NCc1cc(=O)oc2cc(O)c(O)cc12,/,20*,/,/,/,/,4.5*
Cc1cccc2cc(C#N)c(NCCNC(=O)COc3ccccc3)nc12,1,20*,23,0,-3,11,27*
Clc1ccc2c(NCc3cccs3)ncnc2c1,/,2,/,/,/,/,/
Cc1c(C=O)cnn1CCC(=O)O,0,23*,-9,/,/,/,>50
Cc1cnc(C(=O)Nc2ccc(S(=O)(=O)N(C(C)C)C(C)C)cc2)cn1,/,20*,/,/,/,/,>50
Cc1ccc(NC(=O)CCC(=O)N/N=C/c2coc3ccc(F)cc3c2=O)cc1,/,1,/,/,/,/,/
CCC(=O)Nc1ccc(F)c(Cl)c1,0,-1,0,0,-2,2,/
CC(=O)OCC(=O)[C@@]12OC3(CCCC3)O[C@@H]1C[C@H]1[C@@H]3CCC4=CC(=O)C=C[C@]4(C)[C@@]3(F)[C@@H](O)C[C@@]12C,-1,-6,-1,1,-5,-3,/
C/C(=N\NC(=O)c1c(C)nc2ccccn12)c1ccc(O)cc1O,/,21*,/,/,/,/,48*
CC(OC(=O)CNC(=O)c1ccc2c(c1)OCO2)C(=O)NCCC1=CCCCC1 (stereo not drawn),1,2,-1,2,0,0,/
COC(=O)C1=CN(Cc2ccc(OC)c(OC)c2)C=C(C(=O)OC)C1c1cccc(O)c1,/,19*,/,/,/,/,17*
